From ChEMBL document CHEMBL5647691, “CDKN2A/p16 Loss Implicates CDK4 as a Therapeutic Target in Imatinib-Resistant Dermatofibrosarcoma Protuberans” (Mol Cancer Ther, 2015)
Activity calls are given as the source filed them. The calls are words filed in the database; no cut-off is given here.

Key:
[1] = Antiproliferative activity against human Imatinib-resistant DFSP105 cells assessed as cell growth inhibition incubated for 48 hrs by BrdU cell proliferation assay; type: functional
In short: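 DFSP105 cells (IMDM, 15% FBS, passages 10-30) seeded at 2500/well; drug added in fresh medium 24 h after plating, 48 h exposure, BrdU added for final 24 h. Proliferation read by BrdU chemiluminescent ELISA; GI50 = 50% growth inhibition concentration.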

[2] = tested on: Imatinib-resistant DFSP105 cell; test: Antitumor activity against human Imatinib-resistant DFSP105 cells xenografted in athymic nude mouse assessed as tumor growth inhibition by measuring tumor size at 75 mg/kg,po daily for 5 weeks; type: functional, organism-based
In short: (§1)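 S.c. DFSP105 xenografts (2 million cells in Matrigel) in athymic nude mice, treated after ~5 weeks establishment with daily gavage: imatinib 75 mg/kg in water or PD-0332991 150 mg/kg in HCl/Cremophor EL/PEG 300/acetate pH 4.6 vehicle, versus untreated, for 5 weeks. Tumor volume and body weight monitored weekly; mean ± SE.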

[3] = tested on: Imatinib-resistant DFSP105 cell; test: Antitumor activity against human Imatinib-resistant DFSP105 cells xenografted in athymic nude mouse assessed as tumor cell density at 75 mg/kg,po daily for 5 weeks by immunohistochemistry analysis; type: functional, organism-based
In short: (§2)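 Athymic nude mice given 2 million DFSP105 cells s.c. in Matrigel; after ~5 weeks tumor establishment, daily gavage (imatinib 75 mg/kg in water; PD-0332991 150 mg/kg in HCl/Cremophor EL/PEG 300/acetate pH 4.6 vehicle) for 5 weeks. BrdU i.p. 2 h before CO2 euthanasia; resected tumors examined histologically for cell density and BrdU-positive nuclei.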

[4] = Toxicity in athymic nude mouse xenografted with human Imatinib-resistant DFSP105 cells assessed as body weight loss at 75 mg/kg,po daily for 5 weeks; type: organism-based; settings: in vivo, 840 h; in short: as §1
[5] = molecular target: Platelet-derived growth factor receptor beta (Homo sapiens) (UniProt P09619); settings: Imatinib-resistant DFSP105 cell, dose 500.0 nM
[6] = molecular target: T1, Retinoblastoma-associated protein (Homo sapiens) (UniProt P06400); test: Inhibition of RB1 phosphorylation at S795 residue in human Imatinib-resistant DFSP105 cells at […] incubated for 24 hrs by Western blot analysis; type: cell-based; settings: Imatinib-resistant DFSP105 cell
T1 sequence (whole entry): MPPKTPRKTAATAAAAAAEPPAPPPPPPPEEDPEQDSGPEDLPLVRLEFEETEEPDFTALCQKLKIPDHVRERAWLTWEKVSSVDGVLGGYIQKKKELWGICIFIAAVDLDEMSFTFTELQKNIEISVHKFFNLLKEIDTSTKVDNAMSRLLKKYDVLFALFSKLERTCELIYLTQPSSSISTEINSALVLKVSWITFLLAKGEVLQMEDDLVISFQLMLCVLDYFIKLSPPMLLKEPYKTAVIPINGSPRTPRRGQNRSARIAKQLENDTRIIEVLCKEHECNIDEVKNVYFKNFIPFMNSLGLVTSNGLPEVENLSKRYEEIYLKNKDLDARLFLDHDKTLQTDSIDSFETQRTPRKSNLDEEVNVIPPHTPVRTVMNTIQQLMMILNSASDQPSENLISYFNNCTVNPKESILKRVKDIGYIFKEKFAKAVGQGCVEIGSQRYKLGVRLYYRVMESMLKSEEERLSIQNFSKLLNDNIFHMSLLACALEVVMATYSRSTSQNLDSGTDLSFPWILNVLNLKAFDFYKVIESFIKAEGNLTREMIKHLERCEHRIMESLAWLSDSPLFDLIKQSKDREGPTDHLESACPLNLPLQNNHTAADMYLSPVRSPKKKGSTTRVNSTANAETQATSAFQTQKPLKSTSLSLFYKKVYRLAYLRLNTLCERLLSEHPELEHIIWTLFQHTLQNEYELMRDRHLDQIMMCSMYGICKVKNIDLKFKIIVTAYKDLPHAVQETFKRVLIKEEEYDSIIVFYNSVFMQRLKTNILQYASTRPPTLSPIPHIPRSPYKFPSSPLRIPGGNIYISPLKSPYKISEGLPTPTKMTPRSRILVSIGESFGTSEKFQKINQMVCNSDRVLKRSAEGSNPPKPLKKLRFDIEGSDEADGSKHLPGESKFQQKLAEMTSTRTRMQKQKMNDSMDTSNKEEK
In short: (§3)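 DFSP105 cells treated 24 h with CDK4/6 inhibitor over a dose series; whole-cell lysates cleared 14,000 rpm 30 min 4°C, protein by Bradford, then immunoblotting for phospho-RB1 and cyclin A.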

[7] = tested on: Imatinib-resistant DFSP105 cell; test: Antitumor activity against human Imatinib-resistant DFSP105 cells xenografted in athymic nude mouse assessed as tumor cell density at 150 mg/kg,po daily for 5 weeks by immunohistochemistry analysis; type: functional, organism-based; in short: as §2
[8] = tested on: Imatinib-resistant DFSP105 cell; test: Antitumor activity against human Imatinib-resistant DFSP105 cells xenografted in athymic nude mouse assessed as tumor growth inhibition by measuring tumor size at 150 mg/kg,po daily for 5 weeks; type: functional, organism-based; in short: as §1
[9] = tested on: Imatinib-resistant DFSP105 cell; test: Antitumor activity against human Imatinib-resistant DFSP105 cells xenografted in athymic nude mouse assessed as decrease in RB1 phosphorylation at S807 residue in tumor at 150 mg/kg,po daily for 5 weeks by Western blot analysis; type: functional, organism-based
In short: (§4)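 Nude mice bearing s.c. DFSP105 xenografts (2 million cells in Matrigel, ~5 weeks to establish) dosed daily by gavage at 150 mg/kg in HCl/Cremophor EL/PEG 300/acetate pH 4.6 vehicle for 5 weeks; tumor lysates (homogenized in ice-cold buffer with protease inhibitors) immunoblotted for phospho-RB1.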

[10] = molecular target: T1, Retinoblastoma-associated protein (Homo sapiens); test: Inhibition of RB1 phosphorylation at S807 residue in human Imatinib-resistant DFSP105 cells at […] incubated for 24 hrs by Western blot analysis; type: cell-based; settings: Imatinib-resistant DFSP105 cell; in short: as §3
[11] = tested on: Imatinib-resistant DFSP105 cell; test: Antiproliferative activity against human Imatinib-resistant DFSP105 cells assessed as decrease in Cyclin A expression at […] incubated for 24 hrs by Western blot analysis; type: functional, cell-based; in short: as §3
[12] = molecular target: T1, Retinoblastoma-associated protein (Homo sapiens); test: Inhibition of RB1 phosphorylation at S811 residue in human Imatinib-resistant DFSP105 cells at […] incubated for 24 hrs by Western blot analysis; type: cell-based; settings: Imatinib-resistant DFSP105 cell; in short: as §3
[13] = tested on: Imatinib-resistant DFSP105 cell; test: Antitumor activity against human Imatinib-resistant DFSP105 cells xenografted in athymic nude mouse assessed as decrease in RB1 phosphorylation at S795 residue in tumor at 150 mg/kg,po daily for 5 weeks by Western blot analysis; type: functional, organism-based; in short: as §4
[14] = Toxicity in athymic nude mouse xenografted with human Imatinib-resistant DFSP105 cells assessed as body weight loss at 150 mg/kg,po daily for 5 weeks; type: organism-based; settings: in vivo, 840 h; in short: as §1

Platelet-derived growth factor receptor beta (Homo sapiens), sequence (P09619 whole entry): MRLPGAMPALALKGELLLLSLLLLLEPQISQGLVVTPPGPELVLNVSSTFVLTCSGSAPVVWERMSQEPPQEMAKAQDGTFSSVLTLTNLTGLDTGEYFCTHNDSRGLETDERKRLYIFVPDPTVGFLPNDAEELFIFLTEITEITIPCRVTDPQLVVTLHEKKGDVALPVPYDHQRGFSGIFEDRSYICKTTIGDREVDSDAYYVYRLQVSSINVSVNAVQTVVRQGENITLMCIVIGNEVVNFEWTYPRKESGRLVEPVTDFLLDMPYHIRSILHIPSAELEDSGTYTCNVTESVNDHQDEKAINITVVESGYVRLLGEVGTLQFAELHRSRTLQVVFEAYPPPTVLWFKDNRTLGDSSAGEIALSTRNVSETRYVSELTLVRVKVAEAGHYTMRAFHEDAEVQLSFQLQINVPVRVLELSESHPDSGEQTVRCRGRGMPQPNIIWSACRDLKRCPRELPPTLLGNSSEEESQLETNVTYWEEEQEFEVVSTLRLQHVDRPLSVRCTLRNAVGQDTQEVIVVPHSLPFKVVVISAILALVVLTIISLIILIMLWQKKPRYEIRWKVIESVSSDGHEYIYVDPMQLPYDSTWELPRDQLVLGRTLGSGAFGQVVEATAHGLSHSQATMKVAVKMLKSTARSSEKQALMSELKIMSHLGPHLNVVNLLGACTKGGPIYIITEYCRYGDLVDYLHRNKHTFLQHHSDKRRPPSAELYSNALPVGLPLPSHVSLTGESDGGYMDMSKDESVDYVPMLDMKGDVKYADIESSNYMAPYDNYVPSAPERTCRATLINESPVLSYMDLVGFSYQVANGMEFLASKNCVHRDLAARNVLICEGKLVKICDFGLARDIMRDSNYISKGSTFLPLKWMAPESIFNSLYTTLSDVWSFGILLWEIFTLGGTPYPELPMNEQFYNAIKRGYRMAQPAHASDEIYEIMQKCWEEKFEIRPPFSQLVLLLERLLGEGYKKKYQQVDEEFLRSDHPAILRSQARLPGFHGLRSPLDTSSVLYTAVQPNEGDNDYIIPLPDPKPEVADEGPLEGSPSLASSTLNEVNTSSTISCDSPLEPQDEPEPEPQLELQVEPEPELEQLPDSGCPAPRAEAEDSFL

SMILES | GI50 [1] [nM] | inhibition [5] | inhibition [6] | inhibition [10] | Activity [11] | inhibition [12] | other results
CO[C@H]1C[C@@H]2CC[C@@H](C)[C@@](O)(O2)C(=O)C(=O)N2CCCC[C@H]2C(=O)O[C@H]([C@H](C)C[C@@H]2CC[C@@H](OCCO)[C@H](OC)C2)CC(=O)[C@H](C)/C=C(\C)[C@@H](O)[C@@H](OC)C(=O)[C@H](C)C[C@H](C)/C=C/C=C/C=C/1C [EVEROLIMUS] | 5 | – | – | – | – | – | –
Cc1ccc(NC(=O)c2ccc(CN3CCN(C)CC3)cc2)cc1Nc1nccc(-c2cccnc2)n1 [IMATINIB] | > 5000 | Active | – | – | – | – | Activity [2]: inactive; Activity [3]: inactive; Activity [4]: Non-Toxic
CC(=O)c1c(C)c2cnc(Nc3ccc(N4CCNCC4)cn3)nc2n(C2CCCC2)c1=O [PALBOCICLIB] | 160 | – | Active | Active | Active | Active | Activity [7]: inactive; Activity [8]: Active; Activity [9]: Active; Activity [13]: Active; Activity [14]: Non-Toxic
CS(=O)(=O)N1CCN(Cc2cc3nc(-c4cccc5[nH]ncc45)nc(N4CCOCC4)c3s2)CC1 [PICTILISIB] | 1900 | – | – | – | – | – | –
CN(C)C(=O)c1cc2cnc(Nc3ccc(N4CCNCC4)cn3)nc2n1C1CCCC1 [RIBOCICLIB] | 276 | – | Active | Active | Active | Active | –
CCN(CC)CCNC(=O)c1c(C)[nH]c(/C=C2\C(=O)Nc3ccc(F)cc32)c1C [SUNITINIB] | > 5000 | Active | – | – | – | – | –
